Results published in ChEMBL document CHEMBL1141179 (J Med Chem, 2005).
Bridge positions count the residues as written; N and C are the ends. Square brackets hold non-standard residues; d marks the D form. Peptide text beside a SMILES is read from it.

Tests used:
[1] = organism: Rattus norvegicus; test: Relative potency of compound to inhibit insulin secretion […]; format: functional
[2] = organism: Rattus norvegicus; test: Relative potency of compound to inhibit glucagon secretion […]; format: functional
[3] = organism: Rattus norvegicus; test: Relative potency of compound to inhibit growth hormone secretion in rat anterior pituitary cells; format: functional, Pituitary gland cell
[4] = biological target: Somatostatin receptor type 2 (Homo sapiens, UniProt P30874); test: Inhibition of 125I-[Leu8,D-Trp22,Tyr25]SRIF-28 binding to human somatostatin receptor type 2
Somatostatin receptor type 2, sequence (P30874 whole entry): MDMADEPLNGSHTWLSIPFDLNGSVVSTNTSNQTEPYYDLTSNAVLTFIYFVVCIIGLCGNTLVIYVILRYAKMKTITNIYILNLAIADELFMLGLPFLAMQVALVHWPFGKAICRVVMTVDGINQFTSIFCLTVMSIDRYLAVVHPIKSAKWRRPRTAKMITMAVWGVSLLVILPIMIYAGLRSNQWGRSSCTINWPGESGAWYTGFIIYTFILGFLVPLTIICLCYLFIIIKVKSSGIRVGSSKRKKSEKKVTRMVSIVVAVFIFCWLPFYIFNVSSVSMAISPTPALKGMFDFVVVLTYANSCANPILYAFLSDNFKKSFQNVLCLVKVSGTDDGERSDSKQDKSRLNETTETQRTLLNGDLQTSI
Outline: (§1)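 Human sst2 or sst3 receptor stably expressed in CCL39 cells. 20 µm cryostat sections of cell membrane pellets were used for autoradiographic binding. IC50 (nM) came from competitive displacement. Values are mean ± SEM when N ≥ 3; otherwise mean with single values.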

[5] = biological target: Somatostatin receptor type 3 (Homo sapiens, UniProt P32745); test: Inhibition of 125I-[Leu8,D-Trp22,Tyr25]SRIF-28 binding to human somatostatin receptor type 3; outline: as §1
Somatostatin receptor type 3, sequence (P32745 whole entry): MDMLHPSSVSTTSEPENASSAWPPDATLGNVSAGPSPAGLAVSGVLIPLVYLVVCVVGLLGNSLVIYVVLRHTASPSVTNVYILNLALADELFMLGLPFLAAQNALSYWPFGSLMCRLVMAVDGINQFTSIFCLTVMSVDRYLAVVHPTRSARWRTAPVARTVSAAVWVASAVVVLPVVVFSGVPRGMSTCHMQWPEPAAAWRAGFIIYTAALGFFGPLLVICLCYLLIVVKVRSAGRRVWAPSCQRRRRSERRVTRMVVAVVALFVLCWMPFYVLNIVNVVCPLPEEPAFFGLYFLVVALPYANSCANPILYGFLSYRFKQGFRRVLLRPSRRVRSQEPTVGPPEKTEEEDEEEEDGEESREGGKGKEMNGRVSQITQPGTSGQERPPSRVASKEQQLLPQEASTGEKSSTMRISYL

[6] = biological target: Somatostatin receptor type 4 (Homo sapiens, UniProt P31391); test: Inhibition of 125I-[Leu8,D-Trp22,Tyr25]SRIF-28 binding to human somatostatin receptor type 4
Somatostatin receptor type 4, sequence (P31391 whole entry): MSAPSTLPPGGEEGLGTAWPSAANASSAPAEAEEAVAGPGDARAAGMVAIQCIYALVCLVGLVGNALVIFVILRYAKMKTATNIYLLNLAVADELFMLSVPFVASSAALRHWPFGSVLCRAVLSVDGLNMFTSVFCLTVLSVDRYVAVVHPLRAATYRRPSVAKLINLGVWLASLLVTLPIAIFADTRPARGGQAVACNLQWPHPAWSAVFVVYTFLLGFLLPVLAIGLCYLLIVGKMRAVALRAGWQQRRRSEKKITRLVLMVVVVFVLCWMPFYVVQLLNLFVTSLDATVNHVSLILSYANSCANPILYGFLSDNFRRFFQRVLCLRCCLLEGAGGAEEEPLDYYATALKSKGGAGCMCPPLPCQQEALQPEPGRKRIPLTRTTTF

[7] = biological target: Somatostatin receptor type 5 (Homo sapiens, UniProt P35346); test: Inhibition of 125I-[Leu8,D-Trp22,Tyr25]SRIF-28 binding to human somatostatin receptor type 5
Somatostatin receptor type 5, sequence (P35346 whole entry): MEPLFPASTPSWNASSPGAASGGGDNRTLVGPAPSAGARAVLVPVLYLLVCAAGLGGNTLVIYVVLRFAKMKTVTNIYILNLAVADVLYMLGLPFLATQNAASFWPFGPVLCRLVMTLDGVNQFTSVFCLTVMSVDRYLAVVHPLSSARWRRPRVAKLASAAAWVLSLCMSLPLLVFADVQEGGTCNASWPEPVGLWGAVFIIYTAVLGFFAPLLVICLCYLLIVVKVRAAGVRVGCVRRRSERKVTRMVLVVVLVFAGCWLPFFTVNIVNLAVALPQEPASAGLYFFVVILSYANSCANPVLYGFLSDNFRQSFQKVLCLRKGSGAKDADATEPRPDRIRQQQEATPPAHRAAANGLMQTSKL
Outline: (§2)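 Human sst1 or sst5 receptor stably expressed in CHO-K1 cells. 20 µm cryostat sections of cell membrane pellets were used for receptor autoradiography. IC50 (nM) came from competitive radioligand displacement. Values are mean ± SEM when N ≥ 3; otherwise mean with single values.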

[8] = biological target: Somatostatin receptor type 1 (Homo sapiens, UniProt P30872); test: Inhibition of 125I-[Leu8,D-Trp22,Tyr25]SRIF-28 binding to human somatostatin receptor type 1; outline: as §2
Somatostatin receptor type 1, sequence (P30872 whole entry): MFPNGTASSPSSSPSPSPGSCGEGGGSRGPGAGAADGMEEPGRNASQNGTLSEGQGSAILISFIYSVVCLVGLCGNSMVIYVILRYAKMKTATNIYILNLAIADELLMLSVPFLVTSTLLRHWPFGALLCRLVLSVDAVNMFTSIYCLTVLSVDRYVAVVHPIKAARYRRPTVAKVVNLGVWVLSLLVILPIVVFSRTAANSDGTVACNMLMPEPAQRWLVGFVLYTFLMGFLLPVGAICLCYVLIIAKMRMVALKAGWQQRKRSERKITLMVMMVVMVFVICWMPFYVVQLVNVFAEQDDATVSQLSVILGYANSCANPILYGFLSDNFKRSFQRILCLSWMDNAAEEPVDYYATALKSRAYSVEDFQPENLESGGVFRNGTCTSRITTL

| IC50 [4] | IC50 [5] | IC50 [6] | IC50 [7] | IC50 [8] | Structure (SMILES) | Relative potency [1] | Relative potency [2] | Relative potency [3] |
| --- | --- | --- | --- | --- | --- | --- | --- | --- |
|  |  |  |  |  | NCCCC[C@@H]1NC(=O)[C@@H](Cc2c[nH]c3ccccc23)NC(=O)[C@H](Cc2ccccc2)NC(=O)[C@H](Cc2ccccc2)NC(=O)[C@@H](N)CSSC[C@@H](C(=O)O)NC(=O)[C@H](Cc2ccccc2)NC1=O | <1 | <1 | <0.01 |
|  |  |  |  |  | C[C@@H](O)[C@@H]1NC(=O)[C@H](Cc2ccccc2)NC(=O)[C@H]([C@@H](C)O)NC(=O)[C@H](CCCCN)NC(=O)[C@@H](Cc2c[nH]c3ccccc23)NC(=O)[C@H](Cc2ccccc2)NC(=O)[C@H](Cc2ccccc2)NC(=O)[C@@H](N)CSSC[C@@H](C(=O)O)NC(=O)[C@H](CO)NC1=O | 700 | <1 | 110 |
|  |  |  |  |  | C[C@@H](O)[C@@H]1NC(=O)[C@H](CCCCN)NC(=O)[C@@H](Cc2c[nH]c3ccccc23)NC(=O)[C@H](Cc2ccccc2)NC(=O)[C@H](Cc2ccccc2)NC(=O)[C@@H](N)CSSC[C@@H](C(=O)O)NC1=O | <1 | <1 | 0.07 |
|  |  |  |  |  | C[C@@H](O)[C@@H]1NC(=O)[C@H](Cc2ccccc2)NC(=O)[C@H]([C@@H](C)O)NC(=O)[C@H](CCCCN)NC(=O)[C@@H](Cc2c[nH]c3ccccc23)NC(=O)[C@H](Cc2ccccc2)NC(=O)[C@H](Cc2ccccc2)NC(=O)[C@H](CC(N)=O)NC(=O)[C@@H](N)CSSC[C@@H](C(=O)O)NC1=O | 75 |  | 8 |
|  |  |  |  |  | C[C@@H](O)[C@@H]1NC(=O)[C@H](CCCCN)NC(=O)[C@@H](Cc2c[nH]c3ccccc23)NC(=O)[C@H](Cc2ccccc2)NC(=O)[C@H](Cc2ccccc2)NC(=O)[C@H](CC(N)=O)NC(=O)[C@@H](N)CSSC[C@@H](C(=O)O)NC(=O)[C@H](Cc2ccccc2)NC1=O [listing 1 of 2 here] | 72 | <1 | <1 |
|  |  |  |  |  | C[C@@H](O)[C@@H]1NC(=O)[C@H](CCCCN)NC(=O)[C@@H](Cc2c[nH]c3ccccc23)NC(=O)[C@H](Cc2ccccc2)NC(=O)[C@H](Cc2ccccc2)NC(=O)[C@H](CCCCN)NC(=O)[C@@H](N)CSSC[C@@H](C(=O)O)NC(=O)[C@H](Cc2ccccc2)NC1=O | 310 | 115 | 15 |
| 95 nM | 189 nM | 1.2 nM | 31 nM | 59 nM | C[C@@H](O)[C@@H]1NC(=O)[C@H](CCCCN)NC(=O)[C@@H](Cc2c[nH]c3ccccc23)NC(=O)[C@H](Cc2ccccc2)NC(=O)[C@H](Cc2ccccc2)NC(=O)[C@H](CC(N)=O)NC(=O)[C@@H](N)CSSC[C@@H](C(=O)O)NC(=O)[C@H](Cc2ccccc2)NC1=O [listing 2 of 2 here] |  |  |  |
|  |  |  |  |  | C[C@@H](O)[C@@H]1NC(=O)[C@H](CCCCN)NC(=O)[C@@H](Cc2c[nH]c3ccccc23)NC(=O)[C@H](Cc2ccccc2)NC(=O)[C@H](Cc2ccccc2)NC(=O)[C@@H](N)CSSC[C@@H](C(=O)O)NC(=O)[C@H](Cc2ccccc2)NC1=O (H-CFF[dW]KTFC-OH; disulfide 1-8) | 45 | 7 | 4 |
| > 1000 nM | > 1000 nM | > 1000 nM | > 1000 nM | 94 nM | CC(C)NCc1ccc(C[C@@H]2NC(=O)[C@@H](Cc3c[nH]c4ccccc34)NC(=O)[C@@H]3CCC(=O)NCCCCC[C@H](NC(=O)[C@H](Cc4ccccc4)NC(=O)[C@H]([C@@H](C)O)NC2=O)C(=O)N[C@@H](CO)C(=O)N[C@H](C(=O)O)CSSC[C@H](NC(=O)[C@@H](N)Cc2ccc(O)cc2)C(=O)N[C@@H](CCCCN)C(=O)N[C@@H](Cc2ccccc2)C(=O)N3)cc1 |  |  |  |
| > 1000 nM | > 1000 nM | > 1000 nM | > 1000 nM | 274 nM | CC(C)NCc1ccc(C[C@@H]2NC(=O)[C@@H](Cc3c[nH]c4ccccc34)NC(=O)[C@@H]3CCC(=O)NCCCC(=O)NCCCC[C@H](NC(=O)[C@H](Cc4ccccc4)NC(=O)[C@H]([C@@H](C)O)NC2=O)C(=O)N[C@@H](CO)C(=O)N[C@H](C(=O)O)CSSC[C@H](NC(=O)[C@@H](N)Cc2ccc(O)cc2)C(=O)N[C@@H](CCCCN)C(=O)N[C@@H](Cc2ccccc2)C(=O)N3)cc1 |  |  |  |
